Assay outcomes (PubChem)
Cardio protect: myocardial damage modulation in H9c2 cells | H9c2 cardiomyocytes, H2O2 injury protection, ATPLite, 2 h | protection from H2O2 cell death, % at 20 µM | hit rate 0.63% among 360,000;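 active means compounds giving at least 50% protection of heart cells from peroxide-induced death in the single-dose screen, raw or plate-pattern-corrected value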;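 further: 0% = DMSO wells with peroxide and 100% = DMSO wells without peroxide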
iPSC survival up: enhancers of human iPSC single-cell survival; hiPSC single-cell survival, ATPlite luminescence; 100% = ROCK inhibitor wells, 0% = DMSO; survival enhancement, % at 20 µM; hit rate 0.044% among 360,000; AID 602274; in the data active means survival enhancement above about 18%;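 further: cells exposed to compounds for 16 hours before the ATP read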
FAS-TE inh: FAS thioesterase (human) inhibition; P49327; recombinant FAS-TE, OMFH fluorogenic substrate, fluorescence endpoint; inhibition, % at 15 µM; hit rate 0.67% among 360,000;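 active means compounds whose normalised, plate-corrected inhibition of enzyme fluorescence in the single-dose primary screen is 50% or more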;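 further: 0% = DMSO with enzyme and 100% = substrate without enzyme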
SENP1 FRET inh: inhibitors of human SENP1 SUMO protease catalytic domain | AID 624204 | hit rate 0.21% among 360,000 | inhibition, % at 10 µM | recombinant SENP1 catalytic domain, CyPet-SUMO1-YPet FRET cleavage | Q9P0U3;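 active means inhibition at least 30% at 10 µM, raw YFP signal under a set limit, fluorescence ratio 0.5 to 1.5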;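 further: 0% = enzyme with DMSO and 100% = no enzyme wells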
Target sequence (Q9P0U3 419-644 limits assumed): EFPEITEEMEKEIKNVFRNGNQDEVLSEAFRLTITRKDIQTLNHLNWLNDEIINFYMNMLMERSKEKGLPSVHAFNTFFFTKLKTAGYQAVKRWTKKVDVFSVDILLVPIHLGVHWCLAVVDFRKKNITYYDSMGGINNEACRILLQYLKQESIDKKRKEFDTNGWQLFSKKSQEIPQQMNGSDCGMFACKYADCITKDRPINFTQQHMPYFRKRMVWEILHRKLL
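Controls: no-enzyme wells low, DMSO-plus-enzyme wells high control. Test system: human recombinant His6-tagged SENP1 catalytic domain enzyme. Reagent: SFCypet-SUMO1-SFYpet FRET protein substrate, 25 nM final. Doses: one dose per compound, 10 µM, 0.5% DMSO. Detection: FRET, CFP and YFP emission. Timing: 50 min reaction at room temperature.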
Arr AP2 block: inhibitors of human beta-arrestin and AP2 interaction. inhibition, % at 10 µM. FITC-arrestin peptide / GST-AP2 beads, flow cytometry; AP2 beta2 appendage carries R879A mutation. hit rate 0.31% among 340,000. AID 504490;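 active means inhibition above a set limit, near 3 SD of compounds lacking own fluorescence, cut at about 54% in these data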;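 further: plate controls were DMSO wells for no effect and 5 µM unlabelled arrestin peptide for full effect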
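System: GST-AP2 R879A bound to glutathione beads, E. coli-expressed. Also added: 50 nM FITC-arrestin peptide. Schedule: compound with beads 12 min RT, then probe 1 h RT. Signal: bead flow cytometry, FITC channel. Read-out basis: percent response.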
GRIN3A LBD mod: modulators (binders) of human NR3A ligand-binding domain | NR3A LBD differential scanning fluorimetry, Tm shift; 0% = protein alone, 100% = glycine-bound protein | Tm shift relative to glycine control, % at 25 µM | hit rate 2.5% among 340,000;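 active means melting temperature shift of at least 10% of the positive control shift, at one fixed dose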
* hit, by the source's call. An excerpt weighted towards active compounds, which were near 4% of everything screened.

What do the screens show for `O=C1NC[C@@H](CCCCN2CCN(CCc3ccccc3)C(=O)C2=O)N(CC2CCCCC2)C1=O`?
iPSC survival up: 0.6; FAS-TE inh: -8.2; SENP1 FRET inh: 1.3

Results for COc1ccc(C=NNc2ccc(S(=O)(=O)Nc3ccccc3C(=O)O)cc2[N+](=O)[O-])c(OC)c1 ?
Cardio protect: -3.8; iPSC survival up: 0.7; FAS-TE inh: 48.9; SENP1 FRET inh: 5.3; Arr AP2 block: -1.9; GRIN3A LBD mod: 457.2*

How did Cc1c(NC(=O)Nc2ccc(Cl)c(Cl)c2)sc(=S)n1C do in these assays?
Cardio protect: -28.2; iPSC survival up: -2.4; FAS-TE inh: 24.2; SENP1 FRET inh: 1.6; Arr AP2 block: -9.6; GRIN3A LBD mod: 21.6*

Results for COC(=O)[C@]12CCCCC=C1N(CCc1ccc(OC)c(OC)c1)C(=O)[C@H](CC(=O)NCc1cccs1)C2 ?
SENP1 FRET inh: 0.7

What do the screens show for `CC(=O)Oc1ccc2c(c1)C(=O)CCCCCC(=O)O2`?
Cardio protect: 4.0; iPSC survival up: 7.5; FAS-TE inh: -7.0; SENP1 FRET inh: 1.8

Results for Cn1nnc2cc(C(=O)Nc3ccc4ccccc4c3)ccc21 ?
Cardio protect: -1.4; iPSC survival up: -2.4; FAS-TE inh: -5.5; SENP1 FRET inh: 1.0; Arr AP2 block: -7.1; GRIN3A LBD mod: 21.0*

Results for Cn1c(SCC(=O)NC2(C#N)CCCCC2)nnc1-c1cccnc1 ?
Cardio protect: 7.9; iPSC survival up: 0.2; FAS-TE inh: -6.9; SENP1 FRET inh: 1.1; Arr AP2 block: 3.2; GRIN3A LBD mod: 17.4*

How did COc1ccc(/C=N/NC(=O)c2cccc([N+](=O)[O-])c2)cc1OC do in these assays?
Cardio protect: 9.2; iPSC survival up: 2.0; FAS-TE inh: -4.8; SENP1 FRET inh: 1.6; Arr AP2 block: 10.0; GRIN3A LBD mod: 1.6

How did COCCN1Cc2cccc(C(=O)Nc3ccc(-c4nc5ccccc5[nH]4)cc3)c2C1=O do in these assays?
Cardio protect: 0.5; iPSC survival up: 1.6; FAS-TE inh: -8.0; SENP1 FRET inh: 0.0; Arr AP2 block: 11.0; GRIN3A LBD mod: 3.0

Results for CCCNC(=O)N1C2=NC(C(=O)OC)=C(C(=O)OC)[C@@H]3N(Cc4ccccc4)c4ccccc4[C@]23C[C@H]1CO ?
Cardio protect: 3.4; iPSC survival up: 0.0; FAS-TE inh: 80.4*; SENP1 FRET inh: 3.2; Arr AP2 block: -0.1; GRIN3A LBD mod: -0.7

What do the screens show for `Cc1nc2ccc(NC(=O)c3ccccc3)cc2s1`?
Cardio protect: 0.6; iPSC survival up: -1.4; FAS-TE inh: 15.7; SENP1 FRET inh: -1.4; Arr AP2 block: -4.2; GRIN3A LBD mod: -27.3

Results for O=C(Cc1n[nH]c(=O)c2ccccc12)OCC(=O)c1ccccc1Cl ?
Cardio protect: 4.8; iPSC survival up: 0.4; FAS-TE inh: -7.5; SENP1 FRET inh: 1.7; Arr AP2 block: -8.1; GRIN3A LBD mod: -2.0

What do the screens show for `COc1ccc(-c2ccc(C)cc2)cc1[C@H]1[C@H]2C=CC[C@@H](C)[C@@H]2C(=O)N1Cc1ccccc1`?
Cardio protect: -13.6; iPSC survival up: -2.4; FAS-TE inh: 24.7; SENP1 FRET inh: 1.0; Arr AP2 block: 16.9; GRIN3A LBD mod: -1.2

How did COc1ccc([C@H]2C[C@H](O)[C@@H](n3cc(-c4ccc(F)cc4)nn3)CN2C(=O)c2cccs2)cc1 do in these assays?
Cardio protect: 3.6; iPSC survival up: 0.8; FAS-TE inh: 5.5; SENP1 FRET inh: 1.2

How did Cc1cc([N+](=O)[O-])nn1CCCC(=O)Nc1cc(Oc2ccccc2)cc([N+](=O)[O-])c1 do in these assays?
Cardio protect: 2.9; iPSC survival up: -2.5; FAS-TE inh: 35.8; SENP1 FRET inh: 2.4; Arr AP2 block: 3.0; GRIN3A LBD mod: 1.4

How did CC(C)(C)NC(=O)C(c1ccccc1F)n1c(=O)c(-c2cc3ccccc3[nH]2)nc2ccccc21 (stereo not drawn) do in these assays?
SENP1 FRET inh: -18.4

How did COc1ccc(CNC(=O)C(c2ccc(C)cc2)N(Cc2cccs2)C(=O)c2ccc3c(c2)OCCO3)cc1 (stereo not drawn) do in these assays?
Cardio protect: 61.2*; iPSC survival up: -1.9; FAS-TE inh: 33.5; SENP1 FRET inh: 2.6; Arr AP2 block: 0.0; GRIN3A LBD mod: -0.5

How did N=c1c(S(=O)(=O)c2ccc(Cl)cc2)cc2c(=O)n3ccccc3nc2n1C1CCCCC1 do in these assays?
Cardio protect: -9.7; iPSC survival up: 0.2; FAS-TE inh: 64.8*; SENP1 FRET inh: -25.2; Arr AP2 block: -8.5; GRIN3A LBD mod: -0.8

How did CC(C)C[C@@H](CN1CCCC1CN1C(=S)NC[C@@H]1Cc1ccc(O)cc1)N1C[C@H](Cc2ccccc2)N(CC2CCCCCC2)C1=S (stereo partly drawn) do in these assays?
Cardio protect: -21.7; iPSC survival up: -3.5; FAS-TE inh: -144.2; SENP1 FRET inh: 0.8; Arr AP2 block: 10.1; GRIN3A LBD mod: 11.9*

What do the screens show for `c1ccc(-c2oc3ncnc(NCCN4CCOCC4)c3c2-c2ccccc2)cc1`?
Cardio protect: 52.6*; iPSC survival up: -0.3; FAS-TE inh: 14.3; SENP1 FRET inh: 1.1; Arr AP2 block: 0.7; GRIN3A LBD mod: -2.1

How did COc1ccc(CNC(=O)CN(CCC(C)C)S(=O)(=O)c2ccc3c(c2)OCCO3)cc1 do in these assays?
Cardio protect: -2.0; iPSC survival up: 2.2; FAS-TE inh: 8.8; SENP1 FRET inh: 1.1; Arr AP2 block: 0.1; GRIN3A LBD mod: 153.6*

What do the screens show for `N#Cc1nc(-c2ccc(OCc3ccc(Cl)cc3)cc2)oc1NCCCn1ccnc1`?
Cardio protect: -2.8; iPSC survival up: 1.2; FAS-TE inh: -57.7; SENP1 FRET inh: 2.8; Arr AP2 block: -0.7; GRIN3A LBD mod: 16.6*

How did CSc1ncnc2c1ncn2CCCN1CCN(Cc2cccc3ccccc23)CC1 do in these assays?
Cardio protect: -12.1; iPSC survival up: -0.6; FAS-TE inh: 0.5; SENP1 FRET inh: 0.1

What do the screens show for `O=C(NC(c1ccccc1)c1ccc2ccccc2n1)C1CCN(Cc2ccc(Cl)c(Cl)c2)CC1` (stereo not drawn)?
Cardio protect: -2.3; iPSC survival up: -2.9; FAS-TE inh: 12.5; SENP1 FRET inh: -3.2

How did NS(=O)(=O)c1ccc(NC(=O)Nc2ccc(C(F)(F)F)cc2)cc1 do in these assays?
Cardio protect: -3.6; iPSC survival up: 0.4; FAS-TE inh: 23.1; SENP1 FRET inh: -0.1; Arr AP2 block: 1.9; GRIN3A LBD mod: 19.6*
